The text below walks through data of ChEMBL document CHEMBL5634203, “A Tiny Pocket Packs a Punch: Leveraging Pyridones for the Discovery of CNS-Penetrant Aza-indazole IRAK4 Inhibitors” (ACS Med Chem Lett, 2024).

Values after ≈ are worked out from the molar mass of the structure shown.

In series [1] the test system is Mus musculus. The series can be described thus: Anti-inflammatory activity in po dosed C57BL/6 mouse assessed reduction in LPS-induced IL-6 level in plasma preincubated with compound for 60 mins followed by LPS-induction and measured after 90 mins by ELISA analysis. Type of series: functional, organism-based. To be noted: dose 10-100 mg/kg, time 150.0 min. The procedure, abridged:
(§1)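 Mice dosed orally with vehicle (0 mpk) or 10, 30 or 100 mpk, 60 min before intraperitoneal LPS. Cytokine levels and free drug concentration in plasma and brain taken 90 min after LPS. Each dose group compared by one-way ANOVA with the vehicle group given i.p. LPS.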
(In general: In an ELISA, binding on a coated surface is turned into a signal by an enzyme label.)

The subject of series [2] is Mus musculus. Description: Anti-inflammatory activity in po dosed C57BL/6 mouse assessed reduction in LPS-induced IL-1beta level in brain preincubated with compound for 60 mins followed by LPS-induction and measured after 90 mins by ELISA analysis. To be noted: dose 10-100 mg/kg, time 150.0 min. Type of series: functional, organism-based. The procedure, abridged: as §1

Series [3] concerns Mus musculus. The series can be described thus: Anti-inflammatory activity in po dosed C57BL/6 mouse assessed reduction in LPS-induced TNFalpha level in plasma preincubated with compound for 60 mins followed by LPS-induction and measured after 90 mins by ELISA analysis. To be noted: dose 10-100 mg/kg, time 150.0 min. Type of series: functional, organism-based. The procedure, abridged:
as §1

A short description of series [4]: Intrinsic clearance in human liver microsomes. The class given is ADME, Microsome. The settings on record: read-out: CLH. The essentials:
(§2)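 Intrinsic clearance measured in human liver microsomes and in human hepatocytes and reported as scaled values. Arithmetic mean of at least two experiments.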

The subject of series [5] is Mus musculus. The series can be described thus: Anti-inflammatory activity in po dosed C57BL/6 mouse assessed reduction in LPS-induced TNFalpha level in brain preincubated with compound for 60 mins followed by LPS-induction and measured after 90 mins by ELISA analysis. Type of series: functional, organism-based. The settings on record: dose 10-100 mg/kg, time 150.0 min. The essentials: as §1

Series [6] concerns Mus musculus. Description: Anti-inflammatory activity in po dosed C57BL/6 mouse assessed reduction in LPS-induced IL-1beta level in plasma preincubated with compound for 60 mins followed by LPS-induction and measured after 90 mins by ELISA analysis. Type of series: functional, organism-based. To be noted: dose 10-100 mg/kg, time 150.0 min. The essentials: as §1
The test system of series [7] is Mus musculus. The series can be described thus: Anti-inflammatory activity in po dosed C57BL/6 mouse assessed reduction in LPS-induced KC-GRO level in brain preincubated with compound for 60 mins followed by LPS-induction and measured after 90 mins by ELISA analysis. Type of series: functional, organism-based. The settings on record: dose 10-100 mg/kg, time 150.0 min. The procedure, abridged: as §1

Series [8] deals with Mus musculus. Description: Anti-inflammatory activity in po dosed C57BL/6 mouse assessed increase in LPS-induced IL-10 level in plasma preincubated with compound for 60 mins followed by LPS-induction and measured after 90 mins by ELISA analysis. The settings on record: dose 10-100 mg/kg, time 150.0 min.
Series [9] in a line: Intrinsic clearance in human hepatocytes. The class given is ADME, cell-based, Hepatocyte. The essentials:
as §2

Series [10] relates to Mus musculus. Description: Anti-inflammatory activity in po dosed C57BL/6 mouse assessed reduction in LPS-induced IL-6 level in brain preincubated with compound for 60 mins followed by LPS-induction and measured after 90 mins by ELISA analysis. The class given is functional, organism-based. To be noted: dose 10-100 mg/kg, time 150.0 min. The essentials: as §1
Series [11] in a line: Clearance in Sprague-Dawley rat measured for 4 hrs by LC-MS/MS analysis. The settings on record: in vivo. The class given is ADME. The essentials: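 Male Sprague Dawley rats dosed by infusion. Clearance measured during the cassette Kpu,u procedure.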
Series [12] deals with Mus musculus. Description: Anti-inflammatory activity in po dosed C57BL/6 mouse assessed reduction in LPS-induced MCP-1 level in brain preincubated with compound for 60 mins followed by LPS-induction and measured after 90 mins by ELISA analysis. The class given is functional, organism-based. The settings on record: dose 10-100 mg/kg, time 150.0 min. The essentials:
as §1

A short description of series [13]: Kinetic solubility of compound in DMSO at pH 6.8 incubated for 24 hrs. To be noted: read-out: Kinetic_solubility. The class given is physicochemical. The procedure, abridged:
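Kinetic solubility assay at pH 6.8. Arithmetic mean of at least two experiments.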

Series [14] is described as follows: Lipophilicity, log D of the compound at pH 7.4. Type of series: physicochemical. To be noted: buffer.
The nature of series [15]: Unbound brain-to-plasma concentration ratio in Sprague-Dawley rat brain at 1 mg/kg, iv by LC-MS/MS analysis. Type of series: ADME, organism-based. The settings on record: read-out: K(p,uu,brain). The essentials: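 Male Sprague Dawley rats dosed by infusion as a cassette. Total drug measured in brain (Cb) and plasma (Cp). Kpu,u calculated as (Cb×Fub)/(Cp×Fup), using the unbound fractions in brain and in plasma.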

In series [16] the test system is Mus musculus. The series can be described thus: Anti-inflammatory activity in po dosed C57BL/6 mouse assessed reduction in LPS-induced MCP-1 level in plasma preincubated with compound for 60 mins followed by LPS-induction and measured after 90 mins by ELISA analysis. The settings on record: dose 10-100 mg/kg, time 150.0 min. The class given is functional, organism-based. The essentials: as §1

Series [17] concerns Mus musculus. The series can be described thus: Anti-inflammatory activity in po dosed C57BL/6 mouse assessed reduction in LPS-induced KC-GRO level in plasma preincubated with compound for 60 mins followed by LPS-induction and measured after 90 mins by ELISA analysis. The class given is functional, organism-based. The settings on record: dose 10-100 mg/kg, time 150.0 min. The procedure, abridged: as §1

A short description of series [18]: Plasma protein binding in rat assessed as unbound fraction. Type of series: ADME, cell-free.
Series [19] can be described thus: Plasma protein binding in human assessed as unbound fraction. The class given is ADME, cell-free.

What is called clearance is the rate of elimination divided by the concentration. For orientation: logD means lipophilicity at a set pH, counting ionised and neutral species. Low values mean lower lipophilicity, high ones higher lipophilicity. On to `CC(C)Oc1cc2nn(C34COC(C)(C3)C4)cc2cc1C(=O)Nc1cccn(C)c1=O`, for which the Activity entry in the series with Mus musculus [1], in the series on Mus musculus [2], in the series on Mus musculus [3], in the series on Mus musculus [5], with Mus musculus [6] and in the series with Mus musculus [7] was “Dose-Dependent Effect” throughout. The Activity result in the series on Mus musculus [8], in the series with Mus musculus [10], in the series on Mus musculus [12], in the series on Mus musculus [16] and in the series on Mus musculus [17] was “Dose-Dependent Effect” each time. Moreover, in [4], the microsomal CLint stood at 7.07 µL/min/mg. Besides, the CLH in series [9] was 3.43 µL/min/mg. For the same compound, the clearance in series [11] was 11.2 mL/min/kg. Moreover, in [13], the solubility kinetic at 24 h was 58 µg/mL (≈ 137 µM). In [14], this compound came in with a logD of 2.16. For the same compound, the Kp uu in series [15] turned out to be 1.
What is called fraction unbound is free concentration divided by total concentration. As to `CC(C)Oc1cc2nn(C34COC(C)(C3)C4)cc2cc1C(=O)Nc1cccn([C@H]2C[C@H]2F)c1=O`, the microsomal CLint in series [4] is < 5.3 µL/min/mg. For the same compound, the fraction unbound amounted to 0.047 in series [18] and 0.0232 in series [19]. In [9], the CLH is 3.8 µL/min/mg. The solubility kinetic at 24 h in [13] worked out at 56 µg/mL (≈ 120 µM). In series [14], this compound yielded a logD of 2.74.
As for `CC(C)Oc1nc2nn(C34COC(C)(C3)C4)cc2cc1C(=O)Nc1cccn([C@@H]2C[C@@H]2F)c1=O`, the microsomal CLint in series [4] was < 5.3 µL/min/mg. For the same compound, the fraction unbound in series [18] amounted to 0.083; in series [19], 0.0127. In series [9], this compound displayed a CLH of 3.3 µL/min/mg. Besides, the solubility kinetic at 24 h in [13] was found to be 6.6 µg/mL (≈ 14.1 µM). The same compound displayed a logD in [14] of 2.61.
Consider `CC(C)Oc1nc2nn(C34COC(C)(C3)C4)cc2cc1C(=O)Nc1cccn([C@H]2C[C@H]2F)c1=O`, for which, in series [4], the microsomal CLint was < 5.3 µL/min/mg. Besides, the values for the fraction unbound in [18] and in series [19] were 0.0718 and 0.0594, respectively. In [9], this compound yielded a CLH of 3 µL/min/mg. The compound also had a clearance in [11] of 43 mL/min/kg. Also, the solubility kinetic at 24 h in series [13] is 25 µg/mL (≈ 53.5 µM). The compound also yielded a logD in series [14] of 2.54. In addition, in series [15], the Kp uu came to 0.7.
